# Measurements collected from several papers.
# Lines come from different studies, so protocols differ.
Compound,target or system,effect on,technique,strain,time,measurement,result
COc1cc2ncnc(Nc3ccc4c(c3)/C(=C/c3ccccc3)C(=O)N4C)c2cc1OC,B16,cell growth or viability,MTT,,,IC50,1530 nM
Cl.N[C@H]1CCN(c2cc(C(=O)NCC(=O)O)ccc2NC(=O)c2cc(Br)c(Br)[nH]2)C1,Acinetobacter baumannii,microbial growth,broth dilution,ATCC19606,,MIC,> 32 µg/mL
O=C(O)c1cn(C2CC2)c2cc(N3CCNCC3)c(F)cc2c1=O,Mycobacterium kansasii,microbial growth,broth dilution,DSM44162,7 days,MIC,1 µg/mL
O=C(O)c1cn(C2CC2)c2cc(N3CCNCC3)c(F)cc2c1=O,Acinetobacter baumannii,microbial growth,broth dilution,ATCC19606,,MIC,2 µM
NNC(=O)c1ccncc1,Mycobacterium kansasii,microbial growth,broth dilution,DSM44162,7 days,MIC,4 µg/mL
Cc1[nH]c(C(=O)Nc2ccc(C(=O)NCc3n[nH]c(=O)o3)cc2N2CCNCC2)c(Cl)c1Cl.Cl,Acinetobacter baumannii,microbial growth,broth dilution,ATCC19606,,MIC,> 32 µg/mL
Cc1nc(N(Cc2ccccc2)c2ccc3c(c2)/C(=C/c2ccccc2)C(=O)N3Cc2ccccc2)c2ccccc2n1 (mixture of isomers),B16,cell growth or viability,MTT,,,IC50,200 nM
O=C(O)c1cn(C2CC2)c2cc(N3CCNCC3)c(F)cc2c1=O,Acinetobacter baumannii,microbial growth,,ATCC19606,,MIC,8 µM
COc1cc2ncnc(N(C)c3ccc4c(c3)/C(=C/c3ccccc3)C(=O)N4C)c2cc1OC (mixture of isomers),B16,cell growth or viability,MTT,,,IC50,8070 nM
C=CC(=O)NC1CCN(c2ncc3ncnc(Nc4ccc(Oc5ccc6c(c5)ncn6C)c(C)c4)c3n2)CC1,Capan-2,cell growth or viability,,,,EC50,36.1 nM
